APJ antagonist = antagonists of human apelin receptor APJ, primary screen, CHO-K1 cells, beta-arrestin complementation, luminescence | P35414 | inhibition, % at 20 µM | hit rate 0.32% among 330,000;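 active = inhibition above about 40% at 20 µM, limit read from the data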;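 note: cells challenged with 10 nM apelin-13 agonist together with compound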
EBI2 antag = EBI2 receptor antagonists, beta-arrestin recruitment, primary screen, cell-based, luminescence, 7a,25-OHC stimulation, uHTS | hit rate 0.81% among 360,000 | inhibition, % at 5 µM | 7a,25-OHC stimulated | G-protein coupled receptor 183 (Homo sapiens), P32249; in the data active = inhibition above about 38%;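 note: enzyme fragment complementation signal reports receptor beta-arrestin coupling in cells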
Target sequence (P32249 whole entry, looked up, the tested form may be a part): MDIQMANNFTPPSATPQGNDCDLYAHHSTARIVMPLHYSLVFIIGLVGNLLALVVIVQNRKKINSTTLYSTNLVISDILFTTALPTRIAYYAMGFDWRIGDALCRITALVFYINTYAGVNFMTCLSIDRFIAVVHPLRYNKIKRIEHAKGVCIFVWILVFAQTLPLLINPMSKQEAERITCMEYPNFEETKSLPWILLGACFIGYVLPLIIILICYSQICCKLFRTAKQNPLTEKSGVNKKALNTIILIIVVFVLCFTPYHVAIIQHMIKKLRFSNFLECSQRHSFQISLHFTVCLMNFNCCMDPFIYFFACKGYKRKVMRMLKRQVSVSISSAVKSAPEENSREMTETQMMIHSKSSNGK
CXCR6 block = CXCR6 receptor inhibitors, primary screen, cell-based, beta-arrestin, luminescence, CHO-K1 PathHunter, 1536-well. inhibition, % at 20 µM. C-X-C chemokine receptor type 6 (Homo sapiens), O00574. hit rate 0.36% among 360,000. AID 602244, 2012; in the data active = inhibition above about 34%, passing the limit was not always enough;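 note: antagonist mode with CXCL16 agonist at 10 nM final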
Target sequence (O00574 whole entry, looked up): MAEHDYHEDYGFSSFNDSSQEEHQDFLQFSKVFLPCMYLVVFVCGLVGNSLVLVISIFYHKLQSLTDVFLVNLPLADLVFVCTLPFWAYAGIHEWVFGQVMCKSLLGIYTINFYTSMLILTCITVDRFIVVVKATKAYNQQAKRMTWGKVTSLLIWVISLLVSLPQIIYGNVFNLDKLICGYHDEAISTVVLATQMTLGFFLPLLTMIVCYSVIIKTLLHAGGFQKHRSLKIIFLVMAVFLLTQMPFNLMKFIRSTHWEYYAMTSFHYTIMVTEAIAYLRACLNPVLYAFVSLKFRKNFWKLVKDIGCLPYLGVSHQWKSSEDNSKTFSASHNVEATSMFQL
APJ ag = agonists of human apelin receptor APJ, primary screen, CHO-K1 cells, PathHunter beta-arrestin, luminescence | P35414 | hit rate 0.11% among 330,000 | 0% DMSO wells, 100% apelin | activation, % at 20 µM;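 active = activation more than six SD over the plate average, tested at 20 µM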
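Test system: CHO-K1 APJ beta-arrestin complementation cell line. Amount: cell density 1000 per well. Controls: DMSO negative, 10 nM Apelin-13 positive. Signal: luminescent beta-gal fragment complementation, chemiluminescent substrate. Read-out basis: agonist-driven arrestin binding to APJ. Timing: compound stimulation 90 min at 25 °C, detection 60 min.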
CCR6 antag = CCR6 receptor antagonists, primary screen, cell-based, CHO-K1, luminescence, beta-arrestin, uHTS; AID 493098, 2011; hit rate 0.49% among 340,000; C-C chemokine receptor type 6 (Homo sapiens), P51684; inhibition, % at 20 µM; CHO-K1 CCR6 PathHunter beta-arrestin, CCL20-stimulated;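 active = compounds whose inhibition of the agonist-driven luminescence signal at 20 µM reaches about 50%, limit read from the data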;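 note: cells stimulated with CCL20 at 14 nM final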
EBI2 antag conf = EBI2 antagonist hit retest, beta-arrestin, confirmation, cell-based, single concentration, luminescence, 7a,25-OHC stimulation; shares compounds with EBI2 antag; 7a,25-OHC antagonism; inhibition, % at 5 µM; hit rate 29% among 2,400;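 active = inhibition of at least 50%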
EBI2 agonist = EBI2 agonist activity of antagonist hits, confirmation, counter-screen for EBI2 antagonist project, cell-based, single concentration, agonist mode, luminescence; shares compounds with EBI2 antag; EBI2-expressing cells, 60 min; 0% vehicle, 100% 7α,25-dihydroxycholesterol control; activation, % at 5 µM; 2,400 tested, under 10 active;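 active = activation of at least 50%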
bGal counter = E. coli beta-galactosidase enzyme inhibition, confirmation, counter-screen for EBI2 antagonist project, biochemical, luminescence, single concentration. hit rate 1% among 2,400. shares compounds with EBI2 antag. inhibition, % at 5 µM. purified beta-galactosidase, luminescent Galacton Star, 15 min;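 active = replicate-average signal at least 3 plate SD below neutral wells, shown as high inhibition, flagging enzyme-inhibiting false positives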;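 note: higher means stronger loss of beta-gal luminescence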
Each line names hits and unclear results; the compound was inactive in the other large screens (follow-up assays come after a bar, where shown). Shown are actives, neighbours in structure and some others; about 1.5% of the full set was active somewhere.

CCC(C)(C)C1CCC2(CC1)NC(=O)N(CC(=O)Nc1nc(-c3ccc(C)cc3)cs1)C2=O (stereo unspecified)	EBI2 antag 43 | EBI2 antag conf inactive | EBI2 agonist inactive | bGal counter inactive
Cn1c(=O)[nH]c(=O)c2c1nc(SCC(=O)O)n2Cc1ccccc1	none
Cc1cccc(NC(=O)CN2C(=O)N/C(=C/c3ccc(C)o3)C2=O)c1	none (no result: APJ antagonist, APJ ag)
Cc1cc(=O)[nH]c(N=N/C(=N/Nc2ccccc2C)c2ccccc2)n1	none
CC(=O)Nc1ccc(Nc2cc(C)nc3c(-c4ccc(Cl)cc4)cnn23)cc1	EBI2 antag 53.4 | EBI2 antag conf inactive | EBI2 agonist inactive | bGal counter inactive
CCCCOC(=O)Nc1nnc(/C=C/c2ccc(OC)cc2)s1	EBI2 antag 55 | EBI2 antag conf inactive | EBI2 agonist inactive | bGal counter inactive
CCOC(=O)C1=CCN(S(=O)(=O)c2ccccc2Cl)C1c1cccc(C)c1 (stereo unspecified)	EBI2 antag 40 (no result: APJ antagonist, APJ ag, CCR6 antag) | EBI2 antag conf inactive | EBI2 agonist inactive | bGal counter inactive
O=C(c1cc(Br)c(Br)s1)N1CCN(C/C=C/c2ccccc2)CC1	EBI2 antag 65 | EBI2 antag conf inactive | EBI2 agonist inactive | bGal counter inactive
CCc1ccc(OCC(=O)NNC(=O)CSc2nnc(-c3ccc(C)cc3)n2C)cc1	none
Cc1ccc(S(=O)(=O)N[C@H](C(=O)OCC(=O)N2N=C(c3ccc(Cl)cc3)CC2c2ccco2)C(C)C)cc1 (stereo partly specified)	EBI2 antag 44 | EBI2 antag conf 53 | EBI2 agonist inactive | bGal counter inactive
COc1ccccc1N1CCN(C(=O)/C=C/c2cccs2)CC1	EBI2 antag 48 | EBI2 antag conf inactive | EBI2 agonist inactive | bGal counter inactive
O=C(CSc1ccc(Cl)cc1)Nc1ccccc1N1CCN(C(=O)c2ccccc2)CC1	EBI2 antag 76 | EBI2 antag conf 67 | EBI2 agonist inactive | bGal counter inactive
CCc1ccc(NC(=O)c2ccc3c(c2)C(=O)N(CCOC)C3Nc2ccc(CC)cc2)cc1 (stereo unspecified)	EBI2 antag 64.8 | EBI2 antag conf 62.1 | EBI2 agonist inactive | bGal counter inactive
O=C(Nc1nccs1)c1ccc(CSc2ccccc2)o1	none
COc1ccccc1N1CCN(C(=O)c2ccc(-c3ccccc3)cc2)CC1	EBI2 antag 74 | EBI2 antag conf inactive | EBI2 agonist inactive | bGal counter inactive
CN(C)C(CNC(=O)c1cc(S(=O)(=O)N2CCOCC2)ccc1Cl)c1cccs1 (stereo unspecified)	none (no result: APJ antagonist, APJ ag)
COc1ccc(-n2cnnc2SCC(=O)NC2CCCCC2)cc1	none
COc1cc(C(=O)Nc2ccccc2N2CCOCC2)ccc1OCC(=O)N1CCOCC1	none
CCN(CC(=O)Nc1ccccc1C(F)(F)F)C(=O)c1ccc(N2C(=O)CCC2=O)cc1	none
COc1cc(NC(=O)c2ccc3c(c2)OCCO3)ccc1NC(=O)c1cccs1	none
CCOc1ccc(NC(=S)NN(C)C(=S)Nc2ccc(OCC)cc2)cc1	EBI2 antag 78 | EBI2 antag conf inactive | EBI2 agonist inactive | bGal counter inactive
COc1cc2ccccc2cc1C(=O)NC1CCC(C)CC1 (stereo unspecified)	EBI2 antag 65.4 | EBI2 antag conf inactive | EBI2 agonist inactive | bGal counter inactive
O=C(CSc1ccc(Cl)cc1)N1CCN(c2ccc(Cl)cc2[N+](=O)[O-])CC1	EBI2 antag 82 | EBI2 antag conf 76 | EBI2 agonist inactive | bGal counter inactive
O=C(c1cc(-c2ccc(Br)cc2)n[nH]1)N1CCN(C(=O)c2ccccc2Br)CC1	EBI2 antag 84.4 | EBI2 antag conf 51.6 | EBI2 agonist inactive | bGal counter inactive
O=S(=O)(c1ccc(NC(=S)Nc2ccc(OC(F)F)cc2)cc1)N1CCOCC1	EBI2 antag 49.1 | EBI2 antag conf inactive | EBI2 agonist inactive | bGal counter inactive
CCCC1NC(=O)c2cccnc2-n2c1nc1ccc(OC)cc1c2=O (stereo unspecified)	none (no result: APJ antagonist, APJ ag, CCR6 antag)
COc1ccccc1-c1cc(C(=O)N2CCN(S(=O)(=O)c3ccc(C)cc3)CC2)[nH]n1	EBI2 antag 61.5 | EBI2 antag conf inactive | EBI2 agonist inactive | bGal counter inactive
CC1(C(=O)NS(=O)(=O)c2cccc(Cl)c2)CCN1C(=O)CC1CC1 (stereo unspecified)	none (no result: APJ antagonist, APJ ag, CCR6 antag)
Cc1c(C(=O)N2CCN(CCc3ccccn3)CC2)oc2ccc(Cl)cc12	EBI2 antag 54.3 | EBI2 antag conf inactive | EBI2 agonist inactive | bGal counter inactive
CCCCn1c2ccc(C)cc2c2nnc(SCCN3CCCCC3)nc21	EBI2 antag 69 | EBI2 antag conf inactive | EBI2 agonist inactive | bGal counter inactive
CC(C)CCSc1cc(NCCO)c([N+](=O)[O-])c2nonc12	none
Cc1sc2ncnc(SCC(=O)NC(C)(C)C)c2c1C	none
O=C(Nc1ccc(O)cc1)c1ccc2c(c1)C(=O)N(Cc1cccnc1)C2=O	none
O=C(O)CSCC(=O)Nc1ccccc1SCCS(=O)(=O)c1ccc(Cl)cc1	none (no result: APJ antagonist, APJ ag)
COc1cccc(Nc2nc(-c3sc(C)nc3C)cs2)c1	EBI2 antag 47.9 | EBI2 antag conf 58.8 | EBI2 agonist inactive | bGal counter inactive
Cc1cccc(C(=O)NC(=S)Nc2ccc(S(=O)(=O)N3CCCCC3)cc2)c1	EBI2 antag 62 | EBI2 antag conf inactive | EBI2 agonist inactive | bGal counter inactive
CC(Nc1cccc2ccccc12)C(=O)N/N=C/c1ccc([N+](=O)[O-])cc1 (stereo unspecified)	none
Nc1nnc(SCC(=O)OCC(=O)c2ccccc2)s1	none
O=C(c1cccnc1)N1CCN(C/C=C/c2ccccc2)CC1	none
CCSc1cc(C2C(C(=O)OC)=C(C)NC3=C2C(=O)CCC3)c(C)o1 (stereo unspecified)	none
CC(C)(C)c1csc(NC(=O)Nc2ccccc2)n1	EBI2 antag 42.7 | EBI2 antag conf inactive | EBI2 agonist inactive | bGal counter inactive
CCCOc1ccc(/C=C2\SC(=S)N(CC3CCCO3)C2=O)cc1 (stereo unspecified)	none
COc1ccccc1CN(C(=O)c1cnccn1)C(C(=O)NC1CCCCC1)c1cc(OC)c(OC)c(OC)c1 (stereo unspecified)	none
CC(=O)c1ccc(N2CCN(C(=O)c3cc(-c4ccncc4)nc4ccc(Cl)cc34)CC2)cc1	EBI2 antag 45.2 | EBI2 antag conf inactive | EBI2 agonist inactive | bGal counter inactive
CN(CC(=O)Nc1ccc(S(=O)(=O)N2CCCC2)cc1)Cc1c(F)cccc1Cl	none

Source: PubChem
